We go through 27 molecules from ChEMBL document CHEMBL4325926, “Potent Antimalarial 2-Pyrazolyl Quinolone bc 1 (Qi) Inhibitors with Improved Drug-like Properties” (ACS Med Chem Lett, 2018).

Converted amounts (≈) assume the structure as drawn. The source made the active and inactive calls. The calls are words filed in the database; no cut-off is given here.

One data set concerns HepG2. Briefly: Cytotoxicity against human HepG2 cells after 24 hrs by MTT assay. The format is cell-based. The following applies: HepG2, 24 h.
Data set [1] concerns Plasmodium falciparum. Briefly: Antimalarial activity against chloroquine-sensitive Plasmodium falciparum 3D7 measured after 48 hrs by SYBR green1 dye based fluorescence assay. Type of data set: functional, organism-based. The following applies: 3D7, 48 h.
Data set [2] has as its system Plasmodium falciparum. The data set is described as follows: Antimalarial activity against chloroquine-resistant Plasmodium falciparum W2 measured after 48 hrs by SYBR green1 dye based fluorescence assay. Type of data set: functional, organism-based. The following applies: W2, 48 h.
Data set [3] concerns Plasmodium falciparum. Briefly: Antimalarial activity against chloroquine-resistant Plasmodium falciparum TM90C2B harboring Y268S mutant measured after 48 hrs by SYBR green1 dye based fluorescence assay. Type of data set: functional, organism-based.
Data set [4] is described as follows: Inhibition of Plasmodium falciparum cytochrome bc1 complex using cytochrome-c as substrate and decylubiquinol as donor by spectrophotometric method.
Data set [5] is described as follows: Inhibition of recombinant Plasmodium falciparum NDH2 expressed in Escherichia coli using NADH as substrate.
Data set [6] is described as follows: Aqueous solubility of the compound in pH 7.4 phosphate buffered saline. Type of data set: physicochemical. The method in brief: (§1)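 In vitro DMPK measurements performed by an external DMPK group. Aqueous solubility measured in pH 7.4 PBS buffer. Protein binding measured in human plasma.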
The nature of data set [7]: Therapeutic index, ratio of IC50 for human HepG2 cells to IC50 for chloroquine-sensitive Plasmodium falciparum 3D7.
Data set [8] relates to Plasmodium falciparum. The data set is described as follows: Antimalarial activity against Plasmodium falciparum TX13 expressing yeast dihydroorotate dehydrogenase at >1000 nM. The format is functional, organism-based.
Data set [9] is described as follows: Protein binding in human plasma. The format is ADME, cell-free. The following applies: read-out: PPB. The method in brief:
as §1

On to `C=C(C)[C@H]1Cc2c(ccc3c2O[C@@H]2COc4cc(OC)c(OC)cc4[C@@H]2C3=O)O1` [ROTENONE], for which the IC50 with HepG2 amounted to 1520 nM.

Take `COc1ccc2c(=O)c(C)c(-c3cnn(Cc4ccc(OC(F)(F)F)cc4)c3)[nH]c2c1`: the IC50 in the data set with Plasmodium falciparum [1] was determined as 33 nM; in the data set on Plasmodium falciparum [2], 15 nM; in the data set on Plasmodium falciparum [3], 500 nM; in data set [4], 0.75 nM; in data set [5] it was 1000 nM; in the data set with HepG2, 11000 nM. The concentration in solution in [6] (solubility) was 0.3 µM (≈ 0.129 µg/mL). The selectivity ratio in [7] stood at 333.

Turning to `COc1ccc2c(=O)cc(-c3cnn(Cc4ccc(OC(F)(F)F)cc4)c3)[nH]c2c1`, the IC50 with Plasmodium falciparum [1] was found to be 419 nM.

As for `Cc1c(-c2cnn(CCc3ccc(OC(F)(F)F)cc3)c2)[nH]c2ccccc2c1=O`, the IC50 in the data set on Plasmodium falciparum [1] was > 1000 nM.

Turning to `Cc1c(-c2ccc(-c3cnn(CCN4CCOCC4)c3)nc2)[nH]c2ccccc2c1=O`, the IC50 in the data set on Plasmodium falciparum [1] is > 1000 nM.

On to `O=C1C(O)=C([C@H]2CC[C@H](c3ccc(Cl)cc3)CC2)C(=O)c2ccccc21` [ATOVAQUONE], for which the IC50 was found to be 0.3 nM in the data set with Plasmodium falciparum [2] and 10000 nM in data set [5].

As for `COc1ccc2c(=O)c(Cl)c(-c3cnn(Cc4ccc(OC(F)(F)F)cc4)c3)[nH]c2c1`, the results for the IC50 in the data set with Plasmodium falciparum [1], with Plasmodium falciparum [2] and in the data set on Plasmodium falciparum [3] were 91 nM, 11 nM and 110 nM, respectively. Also, the outcome in the data set with Plasmodium falciparum [8] was inactive.

Regarding `CCOC(=O)c1c(-c2cnn(Cc3ccc(OC(F)(F)F)cc3)c2)[nH]c2ccccc2c1=O`, in the data set on Plasmodium falciparum [1], half-maximal inhibition (IC50) was put at 89 nM.

In [6], `Cc1c(-c2ccc(Cc3ccc(OC(F)(F)F)cc3)cc2)[nH]c2ccccc2c1=O` came in with a solubility of 0.03 µM (≈ 0.0123 µg/mL).

`O=c1cc(-c2cnn(CCN3CCOCC3)c2)[nH]c2ccccc12` returned an IC50 in the data set with Plasmodium falciparum [1] of 690 nM.

Consider `Cc1c(-c2cnn(Cc3ccc(OC(F)(F)F)cc3)c2)[nH]c2ccccc2c1=O`, for which the IC50 in the data set on Plasmodium falciparum [1] stood at 100 nM; in the data set with Plasmodium falciparum [2] it was 33 nM; in data set [5], 837 nM; with HepG2 it was 13000 nM. Further, the solubility in data set [6] came to 0.1 µM (≈ 0.0399 µg/mL). Moreover, the selectivity ratio in data set [7] was determined as 130.

With `Cc1c(-c2cnn(Cc3ccc(OC(F)(F)F)cc3)c2)[nH]c2cc(Cl)ccc2c1=O`, the IC50 with Plasmodium falciparum [1] worked out at 50 nM.

With `O=c1c(Cl)c(-c2cnn(Cc3ccc(OC(F)(F)F)cc3)c2)[nH]c2ccccc12`, the values for the IC50 in the data set with Plasmodium falciparum [1], with Plasmodium falciparum [2] and in the data set on HepG2 were 166 nM, 14 nM and 28400 nM, respectively. Besides, in data set [6], the concentration in solution (solubility) was 0.01 µM (≈ 0.0042 µg/mL). Besides, the fraction unbound in data set [9] was < 0.001. In data set [7], the selectivity ratio turned out to be 171.

The molecule `CC/C(=C(\c1ccccc1)c1ccc(OCCN(C)C)cc1)c1ccccc1` [TAMOXIFEN] registered an IC50 in the data set on HepG2 of 12000 nM.

For `COc1ccc2c(=O)c(Cl)c(-c3ccn(Cc4ccc(OC(F)(F)F)cc4)n3)[nH]c2c1`, in the data set on Plasmodium falciparum [1], the IC50 turned out to be 376 nM.

In the data set with Plasmodium falciparum [1], `Cc1c(-c2cnn(Cc3ccc(OC(F)(F)F)cc3)c2)[nH]c2cc(C(F)(F)F)ccc2c1=O` came in with an IC50 of 810 nM.

`COc1ccc2c(=O)cc(-c3ccn(Cc4ccc(OC(F)(F)F)cc4)n3)[nH]c2c1` had an IC50 with Plasmodium falciparum [1] of 541 nM.

For the molecule `CCc1c(-c2cnn(Cc3ccc(OC(F)(F)F)cc3)c2)[nH]c2ccccc2c1=O`, the values for the IC50 with Plasmodium falciparum [1] and with HepG2 were 88 nM and 19300 nM, respectively. The molecule also displayed a solubility in [6] of 0.2 µM (≈ 0.0827 µg/mL). Further, in [7], the selectivity ratio amounted to 219.

Regarding `O=c1cc(-c2cnn(Cc3ccc(F)cc3)c2)[nH]c2ccccc12`, in the data set with Plasmodium falciparum [1], the IC50 was found to be 160 nM.

For the molecule `Cc1c(-c2cnn(Cc3ccc(OC(F)(F)F)cc3)c2)[nH]c2cc(F)ccc2c1=O`, the IC50 in the data set with Plasmodium falciparum [1] amounted to 80 nM.

For `Cc1c(-c2cnn(Cc3ccc(OC(F)(F)F)cc3)c2)[nH]c2ccc(F)cc2c1=O`, in the data set on Plasmodium falciparum [1], it took 54 nM to reach half-maximal inhibition (IC50).

The molecule `Cc1c(-c2cnn(Cc3ccc(OC(F)(F)F)cc3)c2)[nH]c2ccc(Cl)cc2c1=O` had an IC50 with Plasmodium falciparum [1] of 110 nM.

For `O=c1cc(-c2cnn(Cc3ccc(C(F)(F)F)nc3)c2)[nH]c2ccccc12`, it took 580 nM to reach half-maximal inhibition in the data set with Plasmodium falciparum [1] (IC50).

Turning to `O=c1cc(-c2cnn(Cc3ccc(OC(F)(F)F)cc3)c2)[nH]c2ccccc12`, in the data set with Plasmodium falciparum [1], half-maximal inhibition (IC50) was put at 74 nM.

On to `Cc1c(-c2ccc(-c3cnn(CCN4CCOCC4)c3)cc2)[nH]c2ccccc2c1=O`, for which the IC50 in the data set with Plasmodium falciparum [1] is > 1000 nM.

For the molecule `CC(C)c1c(-c2cnn(Cc3ccc(OC(F)(F)F)cc3)c2)[nH]c2ccccc2c1=O`, the IC50 in the data set with Plasmodium falciparum [1] came to 299 nM.

`Cc1c(-c2ccn(Cc3ccc(OC(F)(F)F)cc3)n2)[nH]c2ccccc2c1=O`: the IC50 in the data set on Plasmodium falciparum [1] stood at 270 nM; in the data set with Plasmodium falciparum [2] it was 49 nM; with Plasmodium falciparum [3], 300 nM; in data set [5] it was 68 nM; in the data set on HepG2, 21200 nM. The solubility in data set [6] amounted to 0.4 µM (≈ 0.16 µg/mL). Besides, the selectivity ratio in [7] stood at 79.
